Data on eight compounds can be found in PMC4135234 (Combinatorial chemistry & high throughput screening, 2014).

The subject of one data set is MSI. The data set can be described thus: FP MSI RNA binding assay, statement does not separate MSI1 and MSI2. More on the design: species or system human. To be noted: 10 μM.
Data set [1] addresses T1, LIN28A (Homo sapiens, UniProt Q9H9Z2).
T1 sequence (Q9H9Z2 1-209): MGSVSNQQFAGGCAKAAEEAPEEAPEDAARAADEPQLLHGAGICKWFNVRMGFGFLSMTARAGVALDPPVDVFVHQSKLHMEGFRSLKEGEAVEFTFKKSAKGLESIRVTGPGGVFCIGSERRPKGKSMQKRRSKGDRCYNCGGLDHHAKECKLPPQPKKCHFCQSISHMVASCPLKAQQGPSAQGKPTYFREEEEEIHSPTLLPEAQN
The data set can be described thus: Orthogonal SYBR-based EMSA, inhibition of RNA binding to LIN28A. As to conditions: 1 mM (LC), MSI Oligo #2 200 pmols, 1000 ng protein. In short, it runs like this:
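GST-LIN28A (1000 ng, E. coli-expressed) pre-incubated 30 min at room temperature in EMSA buffer with 1% DMSO, 10 μM test compound or 1 mM oleic acid. Then 200 pmols 15-nt ssRNA MSI Oligo #2 added for 30 min more (20 μL). Native 10% polyacrylamide TBE gel in chilled 0.5X TBE at 4°C, 100V, 2–2.5 h. 2X SYBR Safe stain, imaged. At least two repeats.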
(In general: A gel shift assay detects complexes by their altered migration in electrophoresis.)

For data set [2], the target named is T2, MSI1 (Homo sapiens, UniProt O43347). Description: Orthogonal SYBR-based EMSA, inhibition of RNA binding to MSI1. To be noted: 1 mM (LC), MSI Oligo #2 200 pmols, 1000 ng protein.
Data set [3] addresses T3, MSI2 (Homo sapiens, UniProt Q96DH6). The data set can be described thus: FP probe displacement, 1536-well, MSI2. It counts as binding. Put shortly: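 Displacement of 10 nM Cy3-C9-r(GUAGUAGU) probe from 1 μM GST-MSI2 was run as a dose response in 1536-well format, with FP read using Cy3 filters. IC50 for displacement came from two independent experiments, each performed in triplicate.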

The target in data set [4] is T3, MSI2. Description: Orthogonal SYBR-based EMSA, inhibition of RNA binding to MSI2. To be noted: 1 mM (LC), MSI Oligo #2 200 pmols, 1000 ng protein.
The target in data set [5] is T3, MSI2. Description: SYBR-based RNA EMSA, ssRNA oligo binding to GST-MSI2. To be noted: 200 pmols ssRNA oligo, 500 to 2500 ng GST-protein; symbols not defined.
In data set [6] the target is T2, MSI1. The data set can be described thus: SYBR-based RNA EMSA, ssRNA oligo binding to GST-MSI1. To be noted: 200 pmols ssRNA oligo, 500 to 2500 ng GST-protein; symbols not defined.
Data set [7] deals with T1, LIN28A. The data set can be described thus: SYBR-based RNA EMSA, ssRNA oligo binding to GST-LIN28A. To be noted: 200 pmols ssRNA oligo, 500 to 2500 ng GST-protein; symbols not defined.

A value given as a limit tells only on which side of the number the result lay.

One may read the IC50 as the concentration that gives 50% inhibition. Low readings indicate greater potency in that assay, high ones weaker potency in that assay.

T3 sequence (Q96DH6 whole entry): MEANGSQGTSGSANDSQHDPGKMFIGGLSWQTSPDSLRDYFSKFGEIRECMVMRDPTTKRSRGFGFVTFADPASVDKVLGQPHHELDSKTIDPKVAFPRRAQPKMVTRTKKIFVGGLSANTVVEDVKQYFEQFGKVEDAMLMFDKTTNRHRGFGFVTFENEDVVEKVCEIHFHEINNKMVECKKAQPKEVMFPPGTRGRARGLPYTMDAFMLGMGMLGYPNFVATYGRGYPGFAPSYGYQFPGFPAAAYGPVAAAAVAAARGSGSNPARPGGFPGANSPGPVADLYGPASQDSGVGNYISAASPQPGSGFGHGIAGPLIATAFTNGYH
T2 sequence (O43347 whole entry): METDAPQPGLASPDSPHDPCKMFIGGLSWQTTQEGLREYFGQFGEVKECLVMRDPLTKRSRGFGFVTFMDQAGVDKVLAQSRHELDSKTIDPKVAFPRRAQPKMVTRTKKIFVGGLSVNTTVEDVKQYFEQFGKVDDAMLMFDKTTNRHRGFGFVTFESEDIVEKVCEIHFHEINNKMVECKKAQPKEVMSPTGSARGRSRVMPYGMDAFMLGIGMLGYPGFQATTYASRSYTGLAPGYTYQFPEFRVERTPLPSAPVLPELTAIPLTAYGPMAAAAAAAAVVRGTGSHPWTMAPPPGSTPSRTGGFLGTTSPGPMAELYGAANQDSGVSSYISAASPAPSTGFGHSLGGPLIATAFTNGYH

In the case of `CC[C@@]1(O)C[C@H](O[C@H]2C[C@H](N(C)C)[C@H](O)[C@H](C)O2)c2c(cc3c(c2O)C(=O)c2c(O)cccc2C3=O)[C@H]1C(=O)OC` [aklavine], in the data set with MSI, the “MSI inhibition activity in FP pilot screen, in words” value (from here on “MSI inhibition activity”) was “inhibiting MSI binding activity”.
`COc1cccc2c1C(=O)c1c(O)c3c(c(O)c1C2=O)C[C@@](O)(C(C)=O)C[C@@H]3O[C@H]1C[C@H](N)[C@H](O)[C@H](C)O1` [daunorubicin, reference compound]: in the data set on MSI, the “MSI inhibition activity” value is “inhibiting MSI binding activity”.
With `COc1cccc2c1C(=O)c1c(O)c3c(c(O)c1C2=O)C[C@@](O)(C(=O)CO)C[C@@H]3O[C@H]1C[C@H](N)[C@H](O)[C@H](C)O1` [doxorubicin, reference compound], the “MSI inhibition activity” value with MSI is reported as “inhibiting MSI binding activity”.
Regarding `CC(=O)[C@]1(O)Cc2c(O)c3c(c(O)c2[C@@H](O[C@H]2C[C@H](N)[C@H](O)[C@H](C)O2)C1)C(=O)c1ccccc1C3=O` [idarubicin, reference compound], the “MSI inhibition activity” value in the data set with MSI is “inhibiting MSI binding activity”.
With `CCCCCCCC/C=C\CCCCCCCC(=O)O` [oleic acid, reference compound], the “% inhibition of RNA binding to LIN28A (EMSA)” value on LIN28A [1] is recorded as > 80%. Also, the “% inhibition of RNA binding to MSI1 (EMSA)” value at MSI1 [2] is > 80%. Moreover, the 50% inhibitory concentration (IC50) at MSI2 [3] is 29 ± 1.7 µM. In addition, the “% inhibition of RNA binding to MSI2 (EMSA)” value at MSI2 [4] is given as > 80%.
As to `CC[C@@]1(O)C[C@H](O)c2c(cc3c(c2O)C(=O)c2c(O)ccc(O)c2C3=O)[C@H]1C(=O)OC` [rutilantinone], the “MSI inhibition activity” value in the data set on MSI was “inhibiting MSI binding activity”.
With “MSI Oligo #4: ssRNA oligo GUAGUAGUAGUAGUA, 15 nt, 4 MSI binding motifs (RNA, backbone not given here)”, in the data set with MSI2 [5], the “Binding affinity(EMSA) MSI2” value was “highest affinity”. Further, the “Binding affinity(EMSA) MSI1” value with MSI1 [6] is listed as “highest affinity”. Besides, the “Binding affinity(EMSA) LIN28A” value with LIN28A [7] is listed as “highest affinity”.
Turning to “ssRNA Oligo #8: non-specific ssRNA oligo AGGGAUCGAAAAUUG, 15 nt, no binding motif (RNA, backbone not given here)”, in the data set with LIN28A [7], the “Binding affinity(EMSA) LIN28A” value is listed as “high affinity”.
